Rows were chosen to be rich in hits. Some 2.5% of all compounds tested hit in one or more screens of this group.
NadD inh: inhibitors of Staphylococcus aureus NadD. purified NadD enzyme, colorimetric absorbance read-out. inhibition, % at 20 µM. actives 0.78% (n = 360,000). AID 602399; in the data active = inhibition above about 26%
Beta2AR agonist: agonists of human beta-2 adrenergic receptor inducing internalization; P07550; Am2.2-beta2AR cells, FAP receptor internalization, flow cytometry; response, % (test concentration not listed); actives 0.43% (n = 340,000);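 active = response above a set limit, near 3 SD of response in nonfluorescent compounds, cut at about 42% in these data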
SENP1 inh: blocks the human SENP1 SUMO protease catalytic domain; Q9P0U3; recombinant SENP1 catalytic domain, CyPet-SUMO1-YPet FRET cleavage; inhibition, % at 10 µM; actives 0.21% (n = 360,000);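 active = inhibition at least 30% at 10 µM, raw YFP signal under a set limit, fluorescence ratio 0.5 to 1.5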;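 also: 0% = enzyme with DMSO and 100% = no enzyme wells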
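Test system: human SENP1 catalytic domain; medium: Tris pH 8 buffer plus EDTA, NaCl, BME, BSA, NP40, catalase; incubation: 50 min reaction at room temperature; technique: FRET, CFP and YFP emission; controls: no-enzyme low control and enzyme-plus-DMSO high control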
GRK2 inh: human GRK2 inhibition via aptamer displacement | P25098 | bead flow cytometry, FAM-aptamer displacement from GRK2 | inhibition of aptamer binding, % at 10 µM | actives 0.59% (n = 330,000) | AID 488847;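 active = inhibition of aptamer binding above 40%, roughly 3 SD of noise, on plates passing a quality check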;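 also: median bead fluorescence of bound FAM aptamer so fluorescent compounds give negative values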
ABHD5 PLIN5 PPI: inhibitors of human ABHD5-perilipin-5 interaction. actives 0.78% (n = 360,000). Q00G26+Q8WTS1. Split G. princeps luciferase complementation, luminescence, 4 h. inhibition, % at 4 µM. AID 602281;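 active = inhibition above the mean inhibition across every tested compound plus 3 SD, cut at about 22% in these data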;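 also: 0% = DMSO only wells and the 100% control is not disclosed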
Target sequence (Q00G26 whole entry, looked up): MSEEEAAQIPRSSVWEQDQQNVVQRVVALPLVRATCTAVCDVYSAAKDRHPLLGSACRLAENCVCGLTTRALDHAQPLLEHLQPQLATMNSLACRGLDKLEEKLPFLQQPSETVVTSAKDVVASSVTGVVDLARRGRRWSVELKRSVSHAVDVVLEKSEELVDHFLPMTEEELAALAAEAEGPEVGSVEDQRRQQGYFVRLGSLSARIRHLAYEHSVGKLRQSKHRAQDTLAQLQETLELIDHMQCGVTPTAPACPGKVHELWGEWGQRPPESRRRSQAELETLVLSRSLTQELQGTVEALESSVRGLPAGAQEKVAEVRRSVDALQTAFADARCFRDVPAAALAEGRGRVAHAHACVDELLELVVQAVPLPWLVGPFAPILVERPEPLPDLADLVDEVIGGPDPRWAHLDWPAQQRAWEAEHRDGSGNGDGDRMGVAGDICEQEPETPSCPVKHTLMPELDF
Target sequence (Q8WTS1 whole entry, looked up): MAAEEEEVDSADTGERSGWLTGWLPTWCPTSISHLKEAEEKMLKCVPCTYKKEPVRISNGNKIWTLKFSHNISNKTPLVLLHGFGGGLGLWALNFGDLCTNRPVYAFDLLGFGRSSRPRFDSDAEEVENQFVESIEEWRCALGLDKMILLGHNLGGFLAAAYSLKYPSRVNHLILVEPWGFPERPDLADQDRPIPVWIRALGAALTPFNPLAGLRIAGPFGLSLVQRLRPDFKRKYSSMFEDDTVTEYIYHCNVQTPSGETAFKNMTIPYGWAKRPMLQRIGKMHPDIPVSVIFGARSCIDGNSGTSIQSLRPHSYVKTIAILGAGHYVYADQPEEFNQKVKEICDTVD
NadD conf: confirmation of Staphylococcus aureus NadD inhibitors; shares compounds with NadD inh; purified S. aureus NadD, colorimetric enzyme assay; inhibition, % at 20 µM; actives 13% (n = 2,000); AID 624309; in the data active = inhibition mostly above about 42%, no sharp cut-off; inactive = mostly below about 42%
Starred values were filed as active, the others as inactive; nt = no result given.

SMILES	NadD inh	Beta2AR agonist	SENP1 inh	GRK2 inh	ABHD5 PLIN5 PPI	NadD conf
COc1ccc(C2c3[nH]c4ccccc4c3C[C@H]3C(=O)N(C4CCN(Cc5ccccc5)CC4)CC(=O)N23)c(OC)c1 (stereo partly drawn)	24	11	-12	0	8	nt
O=C1NC(=Nc2ccc(Cl)cc2)/C(=C/c2ccco2)S1	37*	11	-41	0	0	-1
Cn1c(=O)c(C(=O)Nc2ccccc2S(N)(=O)=O)c(O)c2ccccc21	-5	-10	4	0	5	nt
Nc1[nH]c(C(=O)c2ccccc2)c(-c2ccc(Cl)cc2)c1C(=O)NCCc1c[nH]c2ccccc12	19	nt	-12	nt	-8	nt
COc1cccc(NC(=O)c2nc(SC)ncc2Cl)c1	-12	-4	-3	0	-2	nt
CC1=NN(c2ccc(C)c(C)c2)C(=O)C1C(c1cccc(O)c1)C1C(=O)N(c2ccc(C)c(C)c2)N=C1C (stereo not drawn)	37*	11	0	1	6	61*
OC1CNc2c(ccc3ccccc23)C1 (stereo not drawn)	-3	-5	-4	nt	-10	nt
Cn1c(=O)c(C(=O)CN2CCc3ccccc32)c(N)n(Cc2ccccc2)c1=O	62*	8	-19	0	-1	15
CCOc1ccc(CCN2C(=S)N([C@@H](CC(C)C)CN3CCCC3CN3C(=S)NC[C@@H]3Cc3ccc(O)cc3)C[C@@H]2Cc2ccccc2)cc1 (stereo partly drawn)	34*	10	1	nt	-2	10
O=c1[nH]c(C(Cl)Cl)nc2sc3c(c12)CCN(Cc1ccccc1)C3	32*	14	-27	0	0	59*
C=CCN(CC=C)S(=O)(=O)c1ccc(NC(=S)NC(=O)/C=C/c2cccc3ccccc23)cc1	31*	2	16	1	-4	4
c1ccc(-c2nnc(-c3ccco3)o2)cc1	-2	0	0	1	-2	nt
COc1ccc(NC(=O)CNCc2ccc(Cl)cc2)cc1S(=O)(=O)N1CCOCC1	-3	-4	-1	3	0	nt
Cc1ccc(Nc2nnc(SCC(O)=C(C#N)c3nc4ccccc4[nH]3)s2)c(C)c1	31*	-35	-36	nt	-12	60*
O=C(NNc1nc2c(F)cccc2s1)c1ccc(F)cc1	-8	2	2	5	-7	nt
CCOc1ccc(N=Nc2c(=O)[nH]n3c(=O)c4c([nH]c23)CCCC4)cc1	32*	7	8	2	2	24
N#CC1=C2SCN(c3ccccc3)CN2C(=O)CC1c1cccs1 (stereo not drawn)	44*	-10	-12	1	-18	16
CC(=O)c1ccc(-n2c(SCC(=O)c3c[nH]c4ccccc34)nc3ccccc3c2=O)cc1	37*	12	-6	0	16	27
CNC(=O)c1c(NC(=O)c2ccc(N3C(=O)CCC3=O)cc2)sc2c1CCC(C)C2 (stereo not drawn)	-16	10	-6	1	10	nt
O=C(Nc1nc(-c2ccccn2)cs1)c1ccc(-c2ccccc2F)o1	40*	13	-25	3	10	18
CSCCC(c1nc2ccccc2[nH]1)n1c(=O)c(-c2cccnc2)nc2ccccc21 (stereo not drawn)	nt	nt	0	nt	6	nt
N#C/C(=C/c1cn(-c2ccccc2)nc1-c1cccc(OCc2ccc(F)cc2)c1)C(=O)NCCCn1ccnc1	37*	18	0	1	10	-4
O=C(OCc1c(F)cccc1Cl)c1cnccn1	4	4	0	1	-5	nt
CCc1ccc(C2=NNC(=Nc3cccc(S(=O)(=O)N(C)C)c3)SC2)cc1	34*	1	-1	4	-33	24
Cc1cc(C)c2nc(NNC(=O)c3ccc(S(=O)(=O)N4CC(C)CC(C)C4)cc3)sc2c1 (stereo not drawn)	34*	43*	23	15	29*	24
SMILES	NadD inh	Beta2AR agonist	SENP1 inh	GRK2 inh	ABHD5 PLIN5 PPI	NadD conf
Cc1cccc(Nc2nnc(SC/C(O)=C(\C#N)c3nc4ccccc4[nH]3)s2)c1C	45*	22	-34	2	6	41
CC(C)(C)c1ccc(S(=O)(=O)NC(=O)C2(C)CCN2C(=O)C2CCCCC2)cc1 (stereo not drawn)	5	nt	-2	nt	11	nt
CCC(C)n1c(=O)c(C(=O)Nc2ccccc2S(N)(=O)=O)c(O)c2ccccc21 (stereo not drawn)	33*	-47	3	0	3	64*
Cc1ccc(C)c(N2CCN(C(=O)c3ccc(Cn4c(=S)[nH]c5ccc(N6CCOCC6)cc5c4=O)cc3)CC2)c1	30*	4	-59	0	1	-3
O=C(/C=C/c1ccc2c(c1)OCO2)NCCSCc1ccc(Cl)cc1	-3	-2	4	0	-4	nt
COc1ccc(/C=C/C(=O)NNC(=O)c2ccncc2)c(OC)c1	2	12	1	1	6	nt
Cc1ccc(-c2csc(C3=C(O)CN(NC(=O)c4ccc([N+](=O)[O-])cc4)C3=N)n2)cc1	30*	-2	1	0	-3	7
CC(=O)Nc1ccc(CNc2nc(NC(C)C)nc3cc(-c4ccccc4)sc23)cc1	22	nt	-2	nt	10	nt
Cc1ccc(C(CNC(=O)c2ccco2)N2CCN(C)CC2)cc1 (stereo not drawn)	-1	-11	2	0	-4	nt
Cc1cc(C)c(S(=O)(=O)N2CCCCC2CCNC(=O)C(=O)NCCN2CCOCC2)c(C)c1 (stereo not drawn)	2	2	-1	2	-4	nt
FC(F)(F)c1cc(Cl)c2nnc(-c3ccccn3)n2c1	-6	-2	1	0	6	nt
Oc1ccc(N=Nc2n[nH]c(-c3ccccc3)n2)cc1	5	5	3	2	6	nt
O=c1oc2ccccc2c2oc3cc(O)c(O)cc3c12	3	7	30	1	0	nt
COc1cc2cc(Oc3ccc4ccc(=O)oc4c3)c(=O)oc2cc1OC(=O)/C=C/c1ccccc1	32*	4	-74	2	2	10
COC(=O)[C@H](C)N(Cc1ccc(Cl)c(Cl)c1)S(=O)(=O)CCNC1CCCC1	-3	8	1	2	5	nt
COc1ccc(NC(=O)c2c(Nc3ccccc3)sc(C(=O)c3ccc(F)cc3)c2N)cc1	33*	20	5	2	3	-1
COc1ccc(CNC(=O)C2CCN(S(=O)(=O)c3ccc4c(c3)NC(=O)C(C)S4)CC2)cc1 (stereo not drawn)	-1	12	6	0	2	nt
O=C(Nc1ccccc1)c1nc[nH]c1C(=O)NCCCCCCNC(=O)c1[nH]cnc1C(=O)Nc1ccccc1	32*	-5	2	0	3	-1

High-throughput results (PubChem BioAssay)
